≈ marks a conversion by molar mass, not a printed value.
Tests used:
Type in all cases: functional
Conditions in all cases: read-out: ED50 (the source's name)
A549 = assay: Cytotoxicity against human A549 cells
Outline: (§1)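 Cell lines were obtained from the American Type Culture Collection. Cytotoxicity was tested in vitro, and values are reported as ED50 in µg/mL.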

HT-29 = assay: Cytotoxicity against human HT-29 cells; outline: as §1
P388 = assay: Cytotoxicity against mouse P388 cells
Outline: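 Mouse lymphocytic leukemia P-388 cells were supplied by the Pezzuto laboratory at the University of Illinois at Chicago. Cytotoxicity was tested in vitro, and values are reported as ED50 in µg/mL.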

SMILES | EC50 (A549) [µg/mL] | EC50 (HT-29) [µg/mL] | EC50 (P388) [µg/mL]
C=C1CC/C=C(\C)CCC2=C(C(C)C)C(=O)C[C@@]2(C)CC1=O | > 50 | > 50 | 3.89 (≈ 12.9 µM)
C=C1CC/C=C(\C)CCC2=C(C(C)C)C(=O)C[C@@]2(C)C[C@H]1O (relative stereo) | 8.1 (≈ 26.8 µM) | 9.19 (≈ 30.4 µM) | 3.82 (≈ 12.6 µM)
C=C1CC[C@H]2O[C@@]2(C)C/C=C2/[C@@H](C(C)C)C(=O)C[C@]2(C)CC1=O (relative stereo) | 8.56 (≈ 27.1 µM) | 7.84 (≈ 24.8 µM) | 2.48 (≈ 7.84 µM)
C=C1CC[C@@H](OO)C(=C)CCC2=C(C(C)C)C(=O)C[C@@]2(C)CC1=O (relative stereo) | 0.57 (≈ 1.71 µM) | 0.31 (≈ 0.932 µM) | 0.052 (≈ 0.156 µM)
C=C1CC/C=C(\C)C/C=C2/[C@@H](C(C)C)C(=O)C[C@]2(C)CC1=O (relative stereo) | > 50 | 27.3 (≈ 90.9 µM) | 2.6 (≈ 8.65 µM)
C=C1CC/C=C(\C)C[C@H]2O[C@@]23[C@@H](C(C)C)C(=O)C[C@]3(C)CC1=O (relative stereo) | 7.74 (≈ 24.5 µM) | 6.39 (≈ 20.2 µM) | 3.83 (≈ 12.1 µM)

Reference: ChEMBL document CHEMBL1155744, “Cytotoxic dolabellane diterpenes from the Formosan soft coral Clavularia inflata” (2001)
